Results published in the RNAGym collection of RNA variant scans (doi:10.1126/science.aae0568).
Variants at the floor of the assay were thinned out.

B1: tRNA (parent)
chain: GUUCCGUUGGCGUAAUGGUAACGCGUCUCCCUCCUAAGGAGAAGACUGCGGGUUCGAGUCCCGUACGGAACG

Variants of: B1
Experiment: yeast fitness relative to wild type (ratio to wild type); higher = fitter; tRNA-Arg(CCU), competitive growth, 37 C, YPD
Method in brief: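 Start and end populations of a pooled competition were compared by 100-nucleotide paired-end sequencing of gene amplicons. The Saccharomyces cerevisiae strains carried tRNA-Arg(CCU) gene variants at the native genomic locus, synthesised with a 3% per-site mutation rate at 69 sites, and competed in YPD at 37°C for 24 hours in six parallel replicates. Darwinian fitness relative to wild type was based on the change in genotype frequencies. Genotypes required ≥ 100 starting reads, and estimates < 0.5 were set to 0.5.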
With GUUCCGUUGGCGUAAUGGUCACGCGUCCCCCUCCUCAGGAGAAGACUGCGGGUUCGAGUCCCGUACGGAACG the yeast fitness was ≤ 0.5. For GUUCCGUUGGCGUAAUGGUCACGCGUCUCCCUCCUAAGGAGAAGACUGCGGCUACGAGUCCCGUACGGAACG, the yeast fitness was ≤ 0.5. For GUUCCGUUGGCGUAAUGGUCACGCCUCUUCCUCCUAAGGAGAAGACUGCGGGUUCGAGUCCCGUACGGAACG, the yeast fitness was ≤ 0.5. Variant GUUCCGUUGGCGUAAUGGUCACGCCUCUCCCUCCUAACGAGAAGACUGCGGGUUCCAGUCCCCCACGGAACG has a yeast fitness of 0.524. With GUUCCGUUGGCGUAAUGGUCACGCGUCUCCCUCCUAAGGAGAAGACUGCAGGUUCGAGUCCCGUACGAAACG the yeast fitness was ≤ 0.5. With GUUCCGUUGGCGUAAUGGUCACGCAUCUCCCUCCUAAGGAGAAGACUGCGGGUUCGGGUCCCGUACGGAACG the yeast fitness was 0.694. Work on GUUCCGUUGGCGUAAUGGUCACGCGUCUCCCUCCUAAGGAGAAGACUGCGGGUUCGAGUCCCGUACCGAUCG yielded a yeast fitness of 0.761. GUUCCGUUGGCGUAAUGGUCACGCGUCUCCCACCUAAGGAGAAGACUGCGGGUUCGAGUCCCGUACGGAACG showed a yeast fitness of 0.719. Work on GUUCCGUUGGCGUAAUGGUCACGCGUCUCCCUCCUAAGGAGAAGACUCCGGGUUCGAGUCCCGUACGGAACG yielded a yeast fitness of 0.889. GUUCCGUUGGCGUAAUGGUCACGCGUCUCCCUCCUAAGGAGAAGACUGCGGGUUCGAGUCCCGUACGUAACG gave a yeast fitness of 0.909. GUUCCGUUGGCGUAAUGGUCACGCGUCUCCCUCCUAAGGAGAAGACUGCGGGUUCGAGUCCCGUACGCAACG showed a yeast fitness of 0.689. With GUUCCGUUGGCGUAAUGGUCACGCGUCUCCCUCCUAAGCAGAAGACUGCGGGUUCGAGUCCCGUACGGAUCG the yeast fitness was 0.521. GUUCCGUUGGCGUAAUGGUCACGCGUCUCCCUCCUAAGGAGAACACUGCGGGUUCGAGUCCCGUACGGAACG gave a yeast fitness of 0.688. GUUCCGUUGGCGUAAUGGUCACGCGUCUCCCUCCUAAGGAGAAGACUGCAGGUUCGAGUCCCGUACGGAACG showed a yeast fitness of 0.861. Variant GUUCCGUUGGCGUAAUGGUCACGCGUCUCCCUCCUAAGGAGAAGACUGCGGGUUCAAGUCUCGUACGGAACG has a yeast fitness of 0.571. For GUUCCGUUGGCGUAAUGGUCACGCGUCUCCCUCCUAAGGAGAAGACUGCGGCUUCGAGUCGCGUACGGAACG, the yeast fitness was ≤ 0.5. GUUCCGUUGGCGUAAUGGUCACGCGUCUCCCUCCUAAGGAGAAGACUCCGGGUUCGAGUCCCGUACAGAACG showed a yeast fitness of 0.638. GUUCCGUUGGCGUAAUGGUCACGCGUCUCCCUCCUAAGAAGAAGACUGCGGGUUCGAGUCCCGUACGGAACG showed a yeast fitness of 0.84. In the case of GUUCCGUUGGCGUAAUGGUCACACGUCUCCCUCCUAAGGAGAAGACUGCGGGUUCGAGUCCCGUACGGAACG, the yeast fitness is reported as 0.788. GUUCCGUUGGCGUAAUGGUCACGCGUCUCCCUCCUAAGGAGAAGACUGCAGGUUCGAGUCCUGUACGGAACG gave a yeast fitness of 1.13. GUUCCGUUGGCGUAAUGGUCACGCCUCUCCCUCCUAAGGAGAAGACUGCGGGUUCGAGUCCCGUACGGAACG showed a yeast fitness of 0.783. GUUCCGUUGGCGUAAUGGUCACGCAUCUCCCUCCUAAGGAGAAGACUGCGGGUUCGAGUCCCGUACGGAACG showed a yeast fitness of 1.06. For GUUCCGUUGGCGUAAUGGUCACGCGUCGCCCUCCUAAGGAGAAGAAUGCGGGUUCGAGUCCCGUACGGAACG, the yeast fitness was 0.531. Variant GUUCCGUUGGCGUAAUGGUCACGCGUCUCCCUCCUAAGGAGAAGACUCCGGGUUCGAGUCCCGUAUGGAACG has a yeast fitness of 0.73. For GUUCCGUUGGCGUAAUGGUCACCCGUAUCCCUCCUAAGGAGAAGACUGCGGGUUCGAGUCCCGAACGGAACG, the yeast fitness was ≤ 0.5. GUUCCGUUGGCGUAAUGGUCACGCCUCUCCUUCCUAAGGAGAGGACUGCGAGUUCGAGUCCCGUACAGAACG gave a yeast fitness of 0.583. For GUUCCGUUGGCGUAAUGGUCACGCAUCUCCGUUUUAAGGACAAGACUGCGGGUUCGGGUCCCGUACGGAACG, the yeast fitness was ≤ 0.5. For GUUCCGUUGGCGUAAUGGUCACGCGUCCCCCUCCUAAGGAGAAGACUGCGGGUUCGAGUCCCGUGCGGAACG, the yeast fitness was 0.661. For GUUCCGUUGGCGUAAUGGUCACGCGUCUCCCUCCUAAAGAGAAGACUGCGCGUUCGAGUCCCGGACGGAACG, the yeast fitness was ≤ 0.5. For GUUCCGUUGGCGUAAUGGUCACGCCUCUCCCUCCAAAGGAGAAGUCUGCGGGUUCGAGUCCCGUACGGAACG, the yeast fitness was ≤ 0.5. GUUCCGUUGGCGUAAUGGUCACACGUCUCCCUCCUAAGGAGAAGACUGCGGGUUCGAGUCCCGUACGGAUCG showed a yeast fitness of 0.551. Work on GUUCCGUUGGCGUAAUGGUCACGCGUCUCCCUCCUAAGGAGAAGACUGCGGGUUCAAGUCCCGUACGGAUCG yielded a yeast fitness of 0.91. GUUCCGUUGGCGUAAUGGUCACGCGUCUCCCUCCUAAGGAGAAGACUGCGGGUUCAAGUCCCGUACGGAGCG showed a yeast fitness of 0.611. For GUUCCGUUGGCGUAAUGGUCACGCGUCCCCCUCCUAAGGAGAAGACUGCGGGUUCGAGUCCCGUACGGAACG, the yeast fitness was 0.929. With GUUCCGUUGGCGUAAUGGUCACACGUCUCCCUCCUAAGGAGAAGACUGCAGGUUGGAGUACCGUACGGAACG the yeast fitness was ≤ 0.5. For GUUCCGUUGGCGUAAUGGUCACGCGUCUCCCUCCUAAAGAGAAGACUGCGGGUUCGAGUCCCGUACGGAACG, the yeast fitness was 0.707. In the case of GUUCCGUUGGCGUAAUGGUCACGCGUCUCCCUCCUAACGAGAAGACUGCGGGUUCGAGUCCCGUACGGAACG, the yeast fitness is reported as 0.639.
